Reference: ChEMBL document CHEMBL1764983, “Structure-activity study to develop cationic lipid-conjugated haloperidol derivatives as a new class of anticancer therapeutics” (J Med Chem, 2011)
Activity calls are given as the source filed them. The rule behind the calls is not given here.

How the values were obtained:
[1] = test system: HEK293; assay: Induction of apoptosis in human HEK293 cells expressing sigma receptor assessed as necrotic cells using annexin V/propidium iodide staining at 5 uM after 24 hrs by flow cytometry (reference value: 0.06%); type: cell-based; conditions: hek293, 24 h
[2] = test system: HEK293; assay: Induction of apoptosis in human HEK293 cells expressing sigma receptor assessed as late apoptotic cells using annexin V/propidium iodide staining at 5 uM after 24 hrs by flow cytometry (reference value: […]); type: cell-based; conditions: hek293, 24 h
[3] = test system: HEK293; assay: Induction of apoptosis in human HEK293 cells expressing sigma receptor assessed as early apoptotic cells using annexin V/propidium iodide staining at 5 uM after 24 hrs by flow cytometry (reference value: […]); type: cell-based; conditions: hek293, 24 h
[4] = test system: B16-F10; assay: Antitumor activity against mouse B16F10 cells expressing sigma receptor xenografted in C57BL6/J mouse assessed as tumor regression at 7.5 mg/kg, ip administered 5 times with gap 2 to 3 days; type: functional, organism-based; parameters: dose 7.5 mg/kg
Outline: (§1)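 Male C57BL6/J mice, 6-8 weeks old, given 2 × 10⁵ B16F10 cells s.c. in the lower right abdomen. From day 11, groups of four mice received 7.5 mg/kg i.p. in PBS with 10% DMSO, five injections 2-3 days apart. Tumours measured three times a week; volume = 0.5ab². Tumours excised on day 23, cut as 10 μm cryosections, fixed and fluorometric TUNEL-stained.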

[5] = test system: B16-F10; assay: Antitumor activity against mouse B16F10 cells expressing sigma receptor xenografted in C57BL6/J mouse assessed as increase of apoptotic region in tumor at 7.5 mg/kg, ip administered 5 times with gap 2 to 3 days by TUNEL assay; type: functional, organism-based; parameters: dose 7.5 mg/kg; outline: as §1
[6] = test system: B16-F10; assay: Induction of apoptosis in mouse B16F10 cells expressing sigma receptor assessed as decrease of Bcl-2 protein expression at 10 uM after 24 hrs by Western blotting; type: functional, cell-based
Outline: (§2)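 B16F10 cells (in RPMI) and HUVEC (passages 2-3, in EBM with bullet kit minus serum) exposed to 10 μM compound or left untreated for 24 h under charcoal-stripped serum conditions. Whole-cell lysates made in cold RIPA (pH 7.4) with phosphatase/protease inhibitors and 2 mM vanadate. SDS-PAGE gradient gel, PVDF transfer, probed for caspase 3, Bax, Bcl-2, Akt, pAkt and β-actin with HRP-chemiluminescence detection.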

[7] = test system: B16-F10; assay: Induction of apoptosis in mouse B16F10 cells expressing sigma receptor assessed as increase of Bax protein expression at 10 uM after 24 hrs by Western blotting; type: functional, cell-based; outline: as §2
[8] = test system: B16-F10; assay: Induction of apoptosis in mouse B16F10 cells expressing sigma receptor assessed as increase of Bax/Bcl-2 protein ratio at 10 uM after 24 hrs by Western blotting; type: functional, cell-based; outline: as §2
[9] = test system: B16-F10; assay: Induction of apoptosis in mouse B16F10 cells expressing sigma receptor assessed as increase of cleaved caspase 3 expression at 10 uM after 24 hrs by Western blotting; type: functional, cell-based; outline: as §2
[10] = test system: B16-F10; assay: Induction of apoptosis in mouse B16F10 cells expressing sigma receptor assessed as phosphorylated Akt level at 10 uM after 24 hrs by Western blotting; type: functional, cell-based; outline: as §2
[11] = test system: HUVEC; assay: Induction of apoptosis in HUVEC assessed as increase of cleaved caspase 3 expression at 10 uM after 24 hrs by Western blotting; type: functional, cell-based; conditions: Homo sapiens; outline: as §2
[12] = test system: HUVEC; assay: Induction of apoptosis in HUVEC assessed as phosphorylated Akt level at 10 uM after 24 hrs by Western blotting; type: functional, cell-based; conditions: Homo sapiens; outline: as §2
[13] = test system: HUVEC; assay: Induction of apoptosis in HUVEC assessed as increase of Bax/Bcl-2 protein ratio at 10 uM after 24 hrs by Western blotting; type: functional, cell-based; conditions: Homo sapiens; outline: as §2
[14] = test system: MCF7; assay: Induction of apoptosis in human MCF7 cells expressing sigma receptor assessed as viable cells using annexin V/propidium iodide staining at 5 uM after 24 hrs by flow cytometry (reference value: 97.33%); type: functional
[15] = test system: MCF7; assay: Induction of apoptosis in human MCF7 cells expressing sigma receptor assessed as necrotic cells using annexin V/propidium iodide staining at 5 uM after 24 hrs by flow cytometry (reference value: 0.27%); type: functional
[16] = test system: MCF7; assay: Cytotoxicity against human MCF7 cells expressing sigma receptor at 0.5 to 50 uM after 48 hrs by MTT assay; type: functional, cell-based
Outline: (§3)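 MTT reduction assay. Cells grown in RPMI-1640 with 10% FBS at 37 °C, 5% CO₂, and used at 85-90% confluency. Seeded at 5000 cells/well 18-24 h ahead, then exposed continuously for 48 h in triplicate wells. Working solutions made in 10% FBS medium with DMSO ≤1%. Cells washed before MTT.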

[17] = test system: MDA-MB-231; assay: Cytotoxicity against human MDA-MB-231 cells expressing sigma receptor at 0.5 to 50 uM after 48 hrs by MTT assay; type: functional, cell-based; outline: as §3
[18] = test system: ZR-75-1; assay: Cytotoxicity against human ZR-75-1 cells expressing sigma receptor after 48 hrs by MTT assay; type: functional, cell-based; conditions: ZR-75-1, 48 h; outline: as §3
[19] = test system: B16-F10; assay: Cytotoxicity against mouse B16F10 cells expressing sigma receptor after 48 hrs by MTT assay; type: functional, cell-based; conditions: B16-F10, 48 h; outline: as §3
[20] = test system: MCF7; assay: Cytotoxicity against human MCF7 cells expressing sigma receptor after 48 hrs by MTT assay; type: functional, cell-based; conditions: MCF7, 48 h; outline: as §3
[21] = test system: MDA-MB-231; assay: Cytotoxicity against human MDA-MB-231 cells expressing sigma receptor after 48 hrs by MTT assay; type: functional, cell-based; conditions: MDA-MB-231, 48 h; outline: as §3
[22] = test system: COS-1; assay: Cytotoxicity against african green monkey COS1 cells expressing sigma receptor after 48 hrs by MTT assay; type: cell-based; conditions: Chlorocebus aethiops, COS-1, 48 h; outline: as §3
[23] = test system: HEK293; assay: Cytotoxicity against human HEK293 cells expressing sigma receptor after 48 hrs by MTT assay; type: cell-based; conditions: HEK293, 48 h; outline: as §3
[24] = test system: MCF7; assay: Induction of apoptosis in human MCF7 cells expressing sigma receptor assessed as late apoptotic cells using annexin V/propidium iodide staining at 5 uM after 24 hrs by flow cytometry (reference value: 1.48%); type: functional
[25] = test system: MCF7; assay: Induction of apoptosis in human MCF7 cells expressing sigma receptor assessed as early apoptotic cells using annexin V/propidium iodide staining at 5 uM after 24 hrs by flow cytometry (reference value: 0.92%); type: functional
[26] = test system: B16-F10; assay: Induction of apoptosis in mouse B16F10 cells expressing sigma receptor assessed as necrotic cells using annexin V/propidium iodide staining at 5 uM after 24 hrs by flow cytometry (reference value: 0.25%); type: functional
[27] = test system: B16-F10; assay: Induction of apoptosis in mouse B16F10 cells expressing sigma receptor assessed as viable cells using annexin V/propidium iodide staining at 5 uM after 24 hrs by flow cytometry (reference value: 98.30%); type: functional
[28] = test system: B16-F10; assay: Induction of apoptosis in mouse B16F10 cells expressing sigma receptor assessed as late apoptotic cells using annexin V/propidium iodide staining at 5 uM after 24 hrs by flow cytometry (reference value: 1.21%); type: functional
[29] = test system: B16-F10; assay: Induction of apoptosis in mouse B16F10 cells expressing sigma receptor assessed as early apoptotic cells using annexin V/propidium iodide staining at 5 uM after 24 hrs by flow cytometry (reference value: 0.92%); type: functional
[30] = test system: COS-1; assay: Induction of apoptosis in against african green monkey COS1 cells expressing sigma receptor assessed as necrotic cells using annexin V/propidium iodide staining at 5 uM after 24 hrs by flow cytometry (reference value: 0.08%); type: cell-based; conditions: chlorocebus aethiops, cos-1, 24 h
[31] = Induction of apoptosis in against african green monkey COS1 cells expressing sigma receptor assessed as viable cells using annexin V/propidium iodide staining at 5 uM after 24 hrs by flow cytometry (reference value: 99.82%); type: cell-based; conditions: chlorocebus aethiops, COS-1 cells expressing sigma receptor; read-out: Activity
[32] = test system: COS-1; assay: Induction of apoptosis in against african green monkey COS1 cells expressing sigma receptor assessed as late apoptotic cells using annexin V/propidium iodide staining at 5 uM after 24 hrs by flow cytometry (reference value: 0.04%); type: cell-based; conditions: chlorocebus aethiops, cos-1, 24 h
[33] = test system: COS-1; assay: Induction of apoptosis in against african green monkey COS1 cells expressing sigma receptor assessed as early apoptotic cells using annexin V/propidium iodide staining at 5 uM after 24 hrs by flow cytometry (reference value: 0.06%); type: cell-based; conditions: chlorocebus aethiops, cos-1, 24 h
[34] = Induction of apoptosis in human HEK293 cells expressing sigma receptor assessed as viable cells using annexin V/propidium iodide staining at 5 uM after 24 hrs by flow cytometry (reference value: 99.76%); type: cell-based; conditions: read-out: Activity
[35] = test system: MCF7; assay: Cytotoxicity against sigma receptor depleted human MCF7 cells assessed as cell viability at 10 uM after 48 hrs by MTT assay in presence of siRNA treated for 4 hrs before compound challenge

Compound: CCCCCCCC[N+](C)(CCCCCCCC)CC(=O)NCCC(=O)OC1(c2ccc(Cl)cc2)CCN(CCCC(=O)c2ccc(F)cc2)CC1.[Cl-]
- Activity [1]: 0.14%
- Activity [2]: 0.15%
- Activity [3]: 0.14%
- Activity [4]: Active
- Activity [5]: Active
- Activity [6]: Active
- Activity [7]: Active
- Activity [8]: Active
- Activity [9]: Active
- Activity [10]: Active
- Activity [11]: Active
- Activity [12]: Active
- Activity [13]: Active
- Activity [14]: 47.43%
- Activity [15]: 14.35%
- Activity [16]: Active
- Activity [17]: Active
- IC50 [18]: 2500 nM
- IC50 [19]: 2500 nM
- IC50 [20]: 2500 nM
- IC50 [21]: 2500 nM
- IC50 [22]: 7000 nM
- IC50 [23]: 7000 nM
- Activity [24]: 33.2%
- Activity [25]: 5.02%
- Activity [26]: 1.03%
- Activity [27]: 41.47%
- Activity [28]: 53.41%
- Activity [29]: 4.1%
- Activity [30]: 0.12%
- viability at 24 h, 5 µM [31]: 99.7%
- Activity [32]: 0.06%
- Activity [33]: 0.11%
- viability at 24 h, 5 µM [34]: 99.6%
- viability at 10 µM [35]: 25%

Compound: CCCC[N+](C)(CCCC)CC(=O)NCCC(=O)OC1(c2ccc(Cl)cc2)CCN(CCCC(=O)c2ccc(F)cc2)CC1
- Activity [16]: Active
- Activity [17]: Active

Compound: CCCCCCCCCCCC[N+](C)(CCCCCCCCCCCC)CC(=O)NCCC(=O)OC1(c2ccc(Cl)cc2)CCN(CCCC(=O)c2ccc(F)cc2)CC1
- Activity [16]: Active
- Activity [17]: Active

Compound: CCCCCCCCCCCCCCCC[N+](C)(CCCCCCCCCCCCCCCC)CC(=O)NCCC(=O)OC1(c2ccc(Cl)cc2)CCN(CCCC(=O)c2ccc(F)cc2)CC1
- Activity [16]: Active
- Activity [17]: Active

Compound: O=C(CCCN1CCC(O)(c2ccc(Cl)cc2)CC1)c1ccc(F)cc1 [HALOPERIDOL]
- Activity [1]: 0.07%
- Activity [2]: 0.18%
- Activity [3]: 0.11%
- Activity [14]: 97.66%
- Activity [15]: 0.09%
- Activity [16]: Active
- Activity [17]: Active
- Activity [24]: 1.74%
- Activity [25]: 0.51%
- Activity [26]: 1.58%
- Activity [27]: 97.17%
- Activity [28]: 0.95%
- Activity [29]: 0.29%
- Activity [30]: 0.17%
- viability at 24 h, 5 µM [31]: 99.6%
- Activity [32]: 0.16%
- Activity [33]: 0.11%
- viability at 24 h, 5 µM [34]: 99.6%
